Laboratory results: ChEMBL document CHEMBL1671644, “Inhibition of human immunodeficiency virus type 1 infection by the candidate microbicide dapivirine, a nonnucleoside reverse transcriptase inhibitor” (Antimicrob Agents Chemother, 2009)

Tests used:
Format in all cases: functional
[1] = system: Human immunodeficiency virus 1; experiment: Antiviral activity against HIV-1 subtype D V022832 infected in human MT4 cells assessed as inhibition of viral replication relative to HIV-1 3B
In short: (§1)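 MT-4 cells (3 x 10^4/well) infected with site-directed mutants or recombinant clinical isolates (200 TCID50/well) with drug, cultured 3 to 5 days. Viability read by MTT colorimetric antivirogram assay. IC50 by nonlinear regression; fold change = IC50 for the test isolate / IC50 for wild-type HIV-1 IIIB tested in parallel (mean or median).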

[2] = system: Human immunodeficiency virus 1; experiment: Antiviral activity against HIV-1 SM052 harboring NNTRI 101E and 103N mutant infected in human MT4 cells assessed as inhibition of viral replication relative to HIV-1 3B; in short: as §1
[3] = system: Human immunodeficiency virus 1; experiment: Antiviral activity against HIV-1 SM051 harboring NNTRI 100I and 103N mutant infected in human MT4 cells assessed as inhibition of viral replication relative to HIV-1 3B; in short: as §1
[4] = system: Human immunodeficiency virus 1; experiment: Antiviral activity against HIV-1 subtype H V022828 harboring NNRTI K101Q and V179I mutant infected in human MT4 cells assessed as inhibition of viral replication relative to HIV-1 3B; in short: as §1
[5] = system: Human immunodeficiency virus 1; experiment: Antiviral activity against HIV-1 subtype D V022819 infected in human MT4 cells assessed as inhibition of viral replication relative to HIV-1 3B; in short: as §1
[6] = system: Human immunodeficiency virus 1; experiment: Antiviral activity against HIV-1 subtype CRF01_AE V029521 infected in human MT4 cells assessed as inhibition of viral replication relative to HIV-1 3B
In short: (§2)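 Recombinant clinical HIV-1 isolates (200 TCID50/well) were tested in MT-4 cells (3 x 10^4/well) over 3–5 days, with an MTT viability read-out. IC50 was fitted by nonlinear regression. Fold change is the isolate IC50 divided by the HIV-1IIIB IC50, tested in parallel.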

[7] = system: Human immunodeficiency virus 1; experiment: Antiviral activity against HIV-1 SM030 harboring NNTRI 100I mutant infected in human MT4 cells assessed as inhibition of viral replication relative to HIV-1 3B; in short: as §1
[8] = system: Human immunodeficiency virus 1; experiment: Antiviral activity against HIV-1 subtype CRF02_AG V022808 infected in human MT4 cells assessed as inhibition of viral replication relative to HIV-1 3B; in short: as §1
[9] = system: Human immunodeficiency virus 1; experiment: Antiviral activity against HIV-1 SM007 harboring NNTRI 103N mutant infected in human MT4 cells assessed as inhibition of viral replication relative to HIV-1 3B; in short: as §1
[10] = system: Human immunodeficiency virus 1; experiment: Antiviral activity against HIV-1 subtype CRF02_AG V022825 infected in human MT4 cells assessed as inhibition of viral replication relative to HIV-1 3B; in short: as §1
[11] = system: Human immunodeficiency virus 1; experiment: Antiviral activity against HIV-1 SM002 harboring NNTRI 181C mutant infected in human MT4 cells assessed as inhibition of viral replication relative to HIV-1 3B; in short: as §1
[12] = system: Human immunodeficiency virus 1; experiment: Antiviral activity against HIV-1 SM058 harboring NNTRI 227L and 106A mutant infected in human MT4 cells assessed as inhibition of viral replication relative to HIV-1 3B; in short: as §1
[13] = system: Human immunodeficiency virus 1; experiment: Antiviral activity against HIV-1 SM026 harboring NNTRI 103N and 181C mutant infected in human MT4 cells assessed as inhibition of viral replication relative to HIV-1 3B; in short: as §1
[14] = system: Human immunodeficiency virus 1; experiment: Antiviral activity against HIV-1 subtype B V022812 harboring NNRTI V179I mutant infected in human MT4 cells assessed as inhibition of viral replication relative to HIV-1 3B; in short: as §1
[15] = system: Human immunodeficiency virus 1; experiment: Antiviral activity against HIV-1 subtype CRF05_DF V022824 harboring NNRTI V106I mutant infected in human MT4 cells assessed as inhibition of viral replication relative to HIV-1 3B; in short: as §1
[16] = system: Human immunodeficiency virus 1; experiment: Antiviral activity against HIV-1 subtype B V022815 infected in human MT4 cells assessed as inhibition of viral replication relative to HIV-1 3B; in short: as §2
[17] = system: Human immunodeficiency virus 1; experiment: Antiviral activity against HIV-1 subtype O V029524 harboring NNRTI A98G, V179E and Y181C mutant infected in human MT4 cells assessed as inhibition of viral replication relative to HIV-1 3B; in short: as §1
[18] = system: Human immunodeficiency virus 1; experiment: Antiviral activity against HIV-1 subtype D V022818 infected in human MT4 cells assessed as inhibition of viral replication relative to HIV-1 3B; in short: as §1
[19] = system: Human immunodeficiency virus 1; experiment: Antiviral activity against HIV-1 SM034 harboring NNTRI 188L mutant infected in human MT4 cells assessed as inhibition of viral replication relative to HIV-1 3B; in short: as §1
[20] = system: Human immunodeficiency virus 1; experiment: Antiviral activity against HIV-1 SM024 harboring NNTRI 190A mutant infected in human MT4 cells assessed as inhibition of viral replication relative to HIV-1 3B; in short: as §1
[21] = system: Human immunodeficiency virus 1; experiment: Antiviral activity against HIV-1 subtype CRF02_AG V022826 infected in human MT4 cells assessed as inhibition of viral replication relative to HIV-1 3B; in short: as §1
[22] = system: Human immunodeficiency virus 1; experiment: Antiviral activity against HIV-1 subtype C V022816 infected in human MT4 cells assessed as inhibition of viral replication relative to HIV-1 3B; in short: as §2
[23] = system: Human immunodeficiency virus 1; experiment: Antiviral activity against HIV-1 subtype B V022807 infected in human MT4 cells assessed as inhibition of viral replication relative to HIV-1 3B; in short: as §2
[24] = system: Human immunodeficiency virus 1; experiment: Antiviral activity against HIV-1 subtype B V022811 infected in human MT4 cells assessed as inhibition of viral replication relative to HIV-1 3B; in short: as §2
[25] = system: Human immunodeficiency virus 1; experiment: Antiviral activity against HIV-1 subtype CRF02_AG V022830 infected in human MT4 cells assessed as inhibition of viral replication relative to HIV-1 3B; in short: as §1
[26] = system: Human immunodeficiency virus 1; experiment: Antiviral activity against HIV-1 subtype CRF05_DF V022823 infected in human MT4 cells assessed as inhibition of viral replication relative to HIV-1 3B; in short: as §1
[27] = system: Human immunodeficiency virus 1; experiment: Antiviral activity against HIV-1 subtype B V022814 infected in human MT4 cells assessed as inhibition of viral replication relative to HIV-1 3B; in short: as §1
[28] = system: Human immunodeficiency virus 1; experiment: Antiviral activity against HIV-1 subtype CRF01_AE V022821 infected in human MT4 cells assessed as inhibition of viral replication relative to HIV-1 3B; in short: as §2
[29] = system: Human immunodeficiency virus 1; experiment: Antiviral activity against HIV-1 subtype H V029523 harboring NNRTI K101Q and V179I mutant infected in human MT4 cells assessed as inhibition of viral replication relative to HIV-1 3B; in short: as §1
[30] = system: Human immunodeficiency virus 1; experiment: Antiviral activity against HIV-1 subtype B V022810 harboring NNRTI A98S andK101R mutant infected in human MT4 cells assessed as inhibition of viral replication relative to HIV-1 3B; in short: as §1
[31] = system: Human immunodeficiency virus 1; experiment: Antiviral activity against HIV-1 subtype B V022813 infected in human MT4 cells assessed as inhibition of viral replication relative to HIV-1 3B; in short: as §1
[32] = system: Human immunodeficiency virus 1; experiment: Antiviral activity against HIV-1 subtype C V022829 infected in human MT4 cells assessed as inhibition of viral replication relative to HIV-1 3B; in short: as §1
[33] = system: Human immunodeficiency virus 1; experiment: Antiviral activity against HIV-1 subtype C V022831 infected in human MT4 cells assessed as inhibition of viral replication relative to HIV-1 3B; in short: as §1
[34] = system: Human immunodeficiency virus 1; experiment: Antiviral activity against HIV-1 subtype H V022827 harboring NNRTI V179I mutant infected in human MT4 cells assessed as inhibition of viral replication relative to HIV-1 3B; in short: as §1
[35] = system: Human immunodeficiency virus 1; experiment: Antiviral activity against HIV-1 SM012 harboring NNTRI 108I mutant infected in human MT4 cells assessed as inhibition of viral replication relative to HIV-1 3B; in short: as §1
[36] = system: Human immunodeficiency virus 1; experiment: Antiviral activity against HIV-1 subtype CRF05_DF V022833 harboring NNRTI V179I mutant infected in human MT4 cells assessed as inhibition of viral replication relative to HIV-1 3B; in short: as §1
[37] = system: Human immunodeficiency virus 1; experiment: Antiviral activity against HIV-1 subtype B V022809 infected in human MT4 cells assessed as inhibition of viral replication relative to HIV-1 3B; in short: as §1
[38] = system: Human immunodeficiency virus 1; experiment: Antiviral activity against HIV-1 subtype CRF01_AE V022822 infected in human MT4 cells assessed as inhibition of viral replication relative to HIV-1 3B; in short: as §1
[39] = system: Human immunodeficiency virus 1; experiment: Antiviral activity against HIV-1 subtype CRF01_AE V029525 infected in human MT4 cells assessed as inhibition of viral replication relative to HIV-1 3B; in short: as §2

**Q.** How did the “Ratio IC50” value [1] turn out when CC(C)Nc1cccnc1N1CCN(C(=O)c2cc3cc(NS(C)(=O)=O)ccc3[nH]2)CC1 [DELAVIRDINE] was run?
**A.** Its value is 1.1.

**Q.** What about the “Ratio IC50” value [2] of the same molecule?
**A.** The value was 90.

**Q.** What about the “Ratio IC50” value [3] of the same molecule?
**A.** Its value is 621.

**Q.** And the “Ratio IC50” value [4]?
**A.** The value was 2.

**Q.** And the “Ratio IC50” value [5]?
**A.** Its value is 2.3.

**Q.** What about the “Ratio IC50” value [6] of the same molecule?
**A.** Its value is 4.4.

**Q.** And the “Ratio IC50” value [7]?
**A.** Its value is 215.

**Q.** And the “Ratio IC50” value [8]?
**A.** Its value is 0.6.

**Q.** What about the “Ratio IC50” value [9] of the same molecule?
**A.** Its value is 105.

**Q.** And the “Ratio IC50” value [10]?
**A.** Its value is 1.9.

**Q.** And the “Ratio IC50” value [11]?
**A.** The value was 83.

**Q.** What about the “Ratio IC50” value [12] of the same molecule?
**A.** Its value is 10.

**Q.** And the “Ratio IC50” value [13]?
**A.** The value was 621.

**Q.** And the “Ratio IC50” value [14]?
**A.** Its value is 6.

**Q.** And the “Ratio IC50” value [15]?
**A.** Its value is 1.3.

**Q.** What about the “Ratio IC50” value [16] of the same molecule?
**A.** Its value is 4.9.

**Q.** And the “Ratio IC50” value [17]?
**A.** The value was 140.

**Q.** And the “Ratio IC50” value [18]?
**A.** The value was 0.9.

**Q.** What about the “Ratio IC50” value [19] of the same molecule?
**A.** Its value is 12.

**Q.** What about the “Ratio IC50” value [20] of the same molecule?
**A.** The value was 2.

**Q.** And the “Ratio IC50” value [21]?
**A.** Its value is 1.3.

**Q.** What about the “Ratio IC50” value [22] of the same molecule?
**A.** The value was 5.3.

**Q.** What about the “Ratio IC50” value [23] of the same molecule?
**A.** The value was 3.6.

**Q.** And the “Ratio IC50” value [24]?
**A.** Its value is 3.7.

**Q.** And the “Ratio IC50” value [25]?
**A.** Its value is 0.9.

**Q.** What about the “Ratio IC50” value [26] of the same molecule?
**A.** The value was 0.6.

**Q.** What about the “Ratio IC50” value [27] of the same molecule?
**A.** The value was 1.9.

**Q.** What about the “Ratio IC50” value [28] of the same molecule?
**A.** Its value is 2.3.

**Q.** What about the “Ratio IC50” value [29] of the same molecule?
**A.** Its value is 2.6.

**Q.** What about the “Ratio IC50” value [30] of the same molecule?
**A.** The value was 2.7.

**Q.** What about the “Ratio IC50” value [31] of the same molecule?
**A.** The value was 0.7.

**Q.** What about the “Ratio IC50” value [32] of the same molecule?
**A.** Its value is 2.7.

**Q.** And the “Ratio IC50” value [33]?
**A.** The value was 2.6.

**Q.** What about the “Ratio IC50” value [34] of the same molecule?
**A.** Its value is 0.3.

**Q.** And the “Ratio IC50” value [35]?
**A.** Its value is 2.

**Q.** What about the “Ratio IC50” value [36] of the same molecule?
**A.** The value was 0.6.

**Q.** What about the “Ratio IC50” value [37] of the same molecule?
**A.** Its value is 2.6.

**Q.** What about the “Ratio IC50” value [38] of the same molecule?
**A.** The value was 2.7.

**Q.** And the “Ratio IC50” value [39]?
**A.** The value was 20.
